{
  "source": "ChEMBL document CHEMBL1152818",
  "about": "“Structural bioinformatics-based design of selective, irreversible kinase inhibitors” (Science, 2005)",
  "key": {"[1]": {"test_system": "Tyrosine-protein kinase transforming protein Src (Avian leukosis virus RSA (RSV-SRA) (Rous sarcoma virus (strainSchmidt-Ruppin A))), P00524 [V281C]", "assay": "Inhibition of Rous sarcoma virus V-src V281C mutant expressed in mouse NIH-3T3 cells assessed as reduction in steady-state phosphotyrosine level preincubated for 1 hr by Western blot", "assay_type": "cell-based", "conditions": "NIH3T3"}, "[2]": {"test_system": "Tyrosine-protein kinase transforming protein Src (Avian leukosis virus RSA (RSV-SRA) (Rous sarcoma virus (strainSchmidt-Ruppin A))), P00524 [V281C]", "assay": "Reversion of Rous sarcoma virus V-src V281C mutant-dependent cell morphology in mouse NIH-3T3 cells assessed as cells acquiring actin stress fibres at 1 uM after 16 hrs by phalloidin-FITC and DAPI staining", "assay_type": "cell-based", "conditions": "NIH3T3"}, "[3]": {"molecular_target": "Tyrosine-protein kinase Fyn (Homo sapiens, UniProt P06241, V285C)", "sequence (P06241 2-537 V285C limits assumed)": "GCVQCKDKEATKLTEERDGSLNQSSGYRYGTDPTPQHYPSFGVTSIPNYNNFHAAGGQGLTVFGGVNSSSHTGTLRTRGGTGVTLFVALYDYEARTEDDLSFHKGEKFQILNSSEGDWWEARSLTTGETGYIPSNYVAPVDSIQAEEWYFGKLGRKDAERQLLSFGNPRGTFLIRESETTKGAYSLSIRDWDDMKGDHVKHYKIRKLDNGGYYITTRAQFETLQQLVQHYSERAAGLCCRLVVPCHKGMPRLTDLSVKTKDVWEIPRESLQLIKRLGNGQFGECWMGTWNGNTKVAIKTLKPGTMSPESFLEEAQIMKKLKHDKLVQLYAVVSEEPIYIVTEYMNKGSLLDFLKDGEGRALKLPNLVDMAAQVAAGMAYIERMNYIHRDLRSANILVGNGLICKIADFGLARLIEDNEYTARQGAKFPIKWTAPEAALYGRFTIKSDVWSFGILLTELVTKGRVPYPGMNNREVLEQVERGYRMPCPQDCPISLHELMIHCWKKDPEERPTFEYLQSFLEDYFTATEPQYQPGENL", "assay": "Inhibition of FYN Val285Cys mutant expressed in Escherichia coli"}, "NIH3T3 [4]": {"test_system": "NIH3T3", "assay": "Reversion of Rous sarcoma virus wild type V-src-dependent cell morphology in mouse NIH-3T3 cells assessed as cells acquiring actin stress fibres at 1 uM after 16 hrs by phalloidin-FITC and DAPI staining", "assay_type": "cell-based"}, "NIH3T3 [5]": {"test_system": "NIH3T3", "assay": "Inhibition of Rous sarcoma virus wild type V-src expressed in mouse NIH-3T3 cells assessed as reduction in steady-state phosphotyrosine level preincubated for 1 hr by Western blot", "assay_type": "cell-based"}, "[6]": {"molecular_target": "T1, Ribosomal protein S6 kinase alpha-3 (Homo sapiens, UniProt P51812)", "T1 sequence (P51812 whole entry, the tested form may be a part)": "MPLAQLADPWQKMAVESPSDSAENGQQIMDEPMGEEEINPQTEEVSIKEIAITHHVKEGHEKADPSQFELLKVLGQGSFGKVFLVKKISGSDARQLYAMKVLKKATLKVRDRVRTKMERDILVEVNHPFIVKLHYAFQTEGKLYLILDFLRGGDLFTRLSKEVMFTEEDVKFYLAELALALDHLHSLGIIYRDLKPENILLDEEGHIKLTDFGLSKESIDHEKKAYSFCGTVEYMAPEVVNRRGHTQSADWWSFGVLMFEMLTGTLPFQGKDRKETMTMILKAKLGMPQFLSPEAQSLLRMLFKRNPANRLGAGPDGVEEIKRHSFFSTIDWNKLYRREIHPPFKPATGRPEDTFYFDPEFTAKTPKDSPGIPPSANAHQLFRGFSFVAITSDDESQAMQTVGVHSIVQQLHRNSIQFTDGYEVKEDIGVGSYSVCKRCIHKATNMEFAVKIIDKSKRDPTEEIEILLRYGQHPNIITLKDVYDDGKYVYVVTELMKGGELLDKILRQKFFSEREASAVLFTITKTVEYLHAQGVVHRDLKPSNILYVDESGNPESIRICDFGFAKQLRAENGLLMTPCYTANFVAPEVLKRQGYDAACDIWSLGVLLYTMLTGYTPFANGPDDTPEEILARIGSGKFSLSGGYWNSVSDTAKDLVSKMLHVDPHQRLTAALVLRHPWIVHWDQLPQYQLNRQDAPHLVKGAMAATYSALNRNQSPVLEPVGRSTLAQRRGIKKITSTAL", "assay": "Inhibition of RSK2 C-terminal kinase domain expressed in Escherichia coli preincubated for 30 mins", "procedure,_shortened": "(§1)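 His6-tagged RSK2 CTDs (WT or mutant) expressed in E. coli, activated with bacterially expressed His6-ERK2 plus ATP. Enzyme at 1 nM pretreated with inhibitor for 30 min, then assayed with 0.1 mM ATP and 0.1 mM \"CTD-tide\" peptide substrate.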"}, "[7]": {"molecular_target": "Ribosomal protein S6 kinase alpha-3 (Homo sapiens, UniProt P51812, C436V)", "sequence (P51812 whole entry C436V, the tested form may be a part)": "as the sequence (P51812 whole entry, the tested form may be a part) above, with C436V counted along it", "assay": "Inhibition of RSK2 C-terminal kinase domain C436V mutant expressed in Escherichia coli preincubated for 30 mins", "procedure,_shortened": "as §1"}, "[8]": {"molecular_target": "Ribosomal protein S6 kinase alpha-3 (Homo sapiens, UniProt P51812, T493M)", "sequence (P51812 whole entry T493M, the tested form may be a part)": "as the sequence (P51812 whole entry, the tested form may be a part) above, with T493M counted along it", "assay": "Inhibition of RSK2 C-terminal kinase domain T493M mutant expressed in Escherichia coli preincubated for 30 mins", "procedure,_shortened": "as §1"}, "[9]": {"molecular_target": "Ribosomal protein S6 kinase alpha-1 (Homo sapiens) (UniProt Q15418)", "sequence (Q15418 whole entry)": "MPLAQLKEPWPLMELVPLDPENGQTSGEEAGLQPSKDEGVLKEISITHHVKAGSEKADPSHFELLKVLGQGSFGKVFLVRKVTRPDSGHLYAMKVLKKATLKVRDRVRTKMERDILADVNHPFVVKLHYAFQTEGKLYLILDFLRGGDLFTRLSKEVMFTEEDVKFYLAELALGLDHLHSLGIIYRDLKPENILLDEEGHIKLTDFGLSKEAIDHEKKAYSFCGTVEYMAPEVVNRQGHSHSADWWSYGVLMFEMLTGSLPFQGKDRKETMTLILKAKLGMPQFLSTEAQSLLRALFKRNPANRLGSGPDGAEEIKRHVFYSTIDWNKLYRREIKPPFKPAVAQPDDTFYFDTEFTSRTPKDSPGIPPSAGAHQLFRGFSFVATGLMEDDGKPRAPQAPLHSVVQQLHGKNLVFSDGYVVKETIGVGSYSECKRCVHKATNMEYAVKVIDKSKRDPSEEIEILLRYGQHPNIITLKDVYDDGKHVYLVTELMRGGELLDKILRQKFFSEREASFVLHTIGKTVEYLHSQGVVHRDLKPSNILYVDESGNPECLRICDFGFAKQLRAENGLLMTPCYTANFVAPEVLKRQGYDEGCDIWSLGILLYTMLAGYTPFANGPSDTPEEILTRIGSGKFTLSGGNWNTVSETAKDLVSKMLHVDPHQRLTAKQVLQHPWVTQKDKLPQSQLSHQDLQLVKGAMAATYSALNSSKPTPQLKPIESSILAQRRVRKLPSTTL", "assay": "Binding affinity to RSK1 in HEK293 cells assessed as protein labeling at 1 µM preincubated for 1 hr by immunodepletion method"}, "[10]": {"molecular_target": "T1, Ribosomal protein S6 kinase alpha-3", "assay": "Binding affinity to wild type RSK2 at 1 uM preincubated for 1 hr by denaturing gel electrophoresis and Western blot", "procedure,_shortened": "(§2)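 His6-tagged RSK2 C-terminal kinase domains (WT or mutant) exposed to 1 μM biotin-fmk for 1 hour in the presence of His6-ERK2. Proteins resolved by SDS-PAGE. Western blot probed with streptavidin-HRP for covalent label and anti-His6 for total protein.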"}, "[11]": {"test_system": "Ribosomal protein S6 kinase alpha-3 (Homo sapiens), P51812 [T493M]", "sequence (P51812 whole entry T493M)": "as the sequence (P51812 whole entry, the tested form may be a part) above, with T493M counted along it", "assay": "Binding affinity to RSK2 T493M mutant at 1 uM preincubated for 1 hr by denaturing gel electrophoresis and Western blot", "procedure,_shortened": "as §2"}, "[12]": {"molecular_target": "T1, Ribosomal protein S6 kinase alpha-3", "assay": "Binding affinity to RSK2 in HEK293 cells assessed as protein labeling at 1 µM preincubated for 1 hr by enhanced chemiluminescence detection"}, "[13]": {"test_system": "Ribosomal protein S6 kinase alpha-3 (Homo sapiens), P51812 [C436V]", "sequence (P51812 whole entry C436V)": "as the sequence (P51812 whole entry, the tested form may be a part) above, with C436V counted along it", "assay": "Binding affinity to RSK2 C436V mutant at 1 uM preincubated for 1 hr by denaturing gel electrophoresis and Western blot", "procedure,_shortened": "as §2"}, "[14]": {"molecular_target": "Ribosomal protein S6 kinase alpha-1 (Homo sapiens) (UniProt Q15418)", "assay": "Binding affinity to RSK1 in HEK293 cells assessed as protein labeling at 1 µM preincubated for 1 hr by enhanced chemiluminescence detection"}, "[15]": {"molecular_target": "T1, Ribosomal protein S6 kinase alpha-3", "assay": "Binding affinity to RSK2 in HEK293 cells assessed as protein labeling at 1 µM preincubated for 1 hr by immunodepletion method"}, "[16]": {"assay": "Inhibition of EGF-stimulated RSK2 Ser386 autophosphorylation in serum starved african green monkey COS7 cells by immunoprecipitation and Western blot", "assay_type": "cell-based, Chlorocebus aethiops", "conditions": "cos-7", "procedure,_shortened": "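COS-7 cells serum-deprived 20 h, exposed to a range of inhibitor concentrations, then stimulated with EGF (1 ng/mL) for 10 min. Endogenous RSK2 immunoprecipitated and blotted for phospho-Ser386 and total RSK2. EC50 taken from the concentration series.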"}, "COS-7 [17]": {"test_system": "COS-7", "assay": "Inhibition of EGF-stimulated ERK1 phosphorylation in serum starved african green monkey COS7 cells at 10 µM by Western blot", "conditions": "Chlorocebus aethiops"}, "[18]": {"test_system": "Ribosomal protein S6 kinase alpha-5 (Homo sapiens), O75582 [M498T]", "sequence (O75582 whole entry M498T)": "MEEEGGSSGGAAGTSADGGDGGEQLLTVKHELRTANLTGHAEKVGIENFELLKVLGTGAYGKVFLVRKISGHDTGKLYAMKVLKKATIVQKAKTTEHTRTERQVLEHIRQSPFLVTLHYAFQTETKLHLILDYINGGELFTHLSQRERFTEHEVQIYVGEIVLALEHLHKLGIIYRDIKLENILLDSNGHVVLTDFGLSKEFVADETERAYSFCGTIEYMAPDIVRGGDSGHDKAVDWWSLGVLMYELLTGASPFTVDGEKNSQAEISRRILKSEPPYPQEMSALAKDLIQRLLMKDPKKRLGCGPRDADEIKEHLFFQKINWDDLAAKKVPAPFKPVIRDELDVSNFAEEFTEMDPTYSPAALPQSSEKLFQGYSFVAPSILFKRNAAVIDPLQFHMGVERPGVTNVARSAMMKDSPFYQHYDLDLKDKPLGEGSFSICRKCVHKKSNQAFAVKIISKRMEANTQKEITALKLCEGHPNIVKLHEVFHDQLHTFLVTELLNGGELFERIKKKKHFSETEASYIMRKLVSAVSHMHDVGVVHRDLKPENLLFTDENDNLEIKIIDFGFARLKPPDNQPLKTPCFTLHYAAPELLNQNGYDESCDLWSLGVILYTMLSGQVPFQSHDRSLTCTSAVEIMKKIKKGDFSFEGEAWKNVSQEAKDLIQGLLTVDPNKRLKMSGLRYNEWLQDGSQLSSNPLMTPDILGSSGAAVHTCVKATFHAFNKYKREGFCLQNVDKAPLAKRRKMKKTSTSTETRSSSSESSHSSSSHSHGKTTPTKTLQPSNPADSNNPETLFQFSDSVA", "assay": "Inhibition of MSK1 M498T mutant phosphorylation expressed in serum starved african green monkey COS7 cells by Western blot", "assay_type": "cell-based", "conditions": "COS-7", "procedure,_shortened": "(§3)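 COS-7 cells transfected with HA-tagged WT or M498T MSK1. Lysed in Laemmli buffer. Western blots probed for phospho-Ser386 RSK (MSK1 autophosphorylation), HA epitope and phospho-Ser10 histone H3.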"}, "COS-7 [19]": {"test_system": "COS-7", "assay": "Inhibition of EGF-stimulated ERK2 phosphorylation in serum starved african green monkey COS7 cells at 10 µM by Western blot", "conditions": "Chlorocebus aethiops"}, "[20]": {"molecular_target": "Ribosomal protein S6 kinase alpha-5 (Homo sapiens) (UniProt O75582)", "sequence (O75582 whole entry, looked up)": "as the sequence (O75582 whole entry M498T) above, with T498M counted along it", "assay": "Inhibition of MSK1-mediated histone H3 Ser10 phosphorylation expressed in serum starved african green monkey COS7 cells by Western blot", "assay_type": "cell-based", "conditions": "COS-7", "procedure,_shortened": "as §3"}, "NIH3T3 [21]": {"test_system": "NIH3T3", "assay": "Inhibition of PMA-stimulated histone H3 phosphorylation in mouse NIH-3T3 cells at 10 uM by SDS page and Western blot", "assay_type": "functional, cell-based"}},
  "note": "Calls of active or inactive are those of the source. The rule behind the calls is not given here.",
  "data": [
    {"molecule": "Cc1ccc(-c2c(C(=O)CCl)n(CCCO)c3ncnc(N)c23)cc1", "values": [
      {"measurement": "Activity", "setting": "[1]", "value": "Active"},
      {"measurement": "Activity", "setting": "[2]", "value": 2, "unit": "%"},
      {"measurement": "IC50", "setting": "[3]", "value": 100, "unit": "nM"},
      {"measurement": "Activity", "setting": "NIH3T3 [4]", "value": 75, "unit": "%"},
      {"measurement": "Activity", "setting": "NIH3T3 [5]", "value": "inactive"}
    ]},
    {"molecule": "Cc1ccc(-c2cn(CCCO)c3ncnc(N)c23)cc1", "values": [
      {"measurement": "IC50", "setting": "[6]", "value": 1200, "unit": "nM"},
      {"measurement": "IC50", "setting": "[7]", "value": 430, "unit": "nM"},
      {"measurement": "IC50", "setting": "[8]", "value": "> 30000", "unit": "nM"}
    ]},
    {"molecule": "Cc1ccc(-c2c(C(=O)CF)n(CCCOC(=O)NCCCCNC(=O)CCCC[C@@H]3SC[C@H]4NC(=O)N[C@@H]34)c3ncnc(N)c23)cc1", "values": [
      {"measurement": "Activity", "setting": "[9]", "value": "Active"},
      {"measurement": "Activity", "setting": "[10]", "value": "Active"},
      {"measurement": "Activity", "setting": "[11]", "value": "inactive"},
      {"measurement": "Activity", "setting": "[12]", "value": "Active"},
      {"measurement": "Activity", "setting": "[13]", "value": "inactive"},
      {"measurement": "Activity", "setting": "[14]", "value": "Active"},
      {"measurement": "Activity", "setting": "[15]", "value": "Active"}
    ]},
    {"molecule": "Cc1ccc(-c2c(C(=O)CF)n(CCCO)c3ncnc(N)c23)cc1", "values": [
      {"measurement": "EC50", "setting": "[16]", "value": 200, "unit": "nM"},
      {"measurement": "Activity", "setting": "COS-7 [17]", "value": "inactive"},
      {"measurement": "Activity", "setting": "[18]", "value": "Active"},
      {"measurement": "IC50", "setting": "[3]", "value": 1, "unit": "nM"},
      {"measurement": "Activity", "setting": "COS-7 [19]", "value": "inactive"},
      {"measurement": "Activity", "setting": "[20]", "value": "inactive"},
      {"measurement": "Activity", "setting": "NIH3T3 [21]", "value": "inactive"}
    ]}
  ]
}
